Results from ChEMBL document CHEMBL1250497, “Synthesis and pharmacological study of 1-acetyl/propyl-3-aryl-5-(5-chloro-3-methyl-1-phenyl-1H-pyrazol-4-yl)-2-pyrazoline” (2010).

Columns and labels:
Type in all cases: functional
Rattus norvegicus [1] = assay: Antiinflammatory activity in albino rat assessed as reduction of carrageenan-induced paw volume at 10 mg/kg, po administered 30 mins before carrageenan challenge measured after 90 mins by plethysmograph (reference value: 0.3667 +/- 0.033 ml)
In short: (§1)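 Rats, six per group, were dosed orally at 10 mg/kg. Controls received 0.1 mL of 1% gum acacia; diclofenac sodium was the standard. After 30 min, 0.1 mL of 1% carrageenan in normal saline was injected sub-plantar into the right hind paw. Paw volume was read by plethysmograph at 0 h and at 30-150 min. Oedema is expressed as change versus control at matching times (±SE).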

Rattus norvegicus [2] = assay: Analgesic activity in albino rat assessed as latency in reaction time required for thermal stimulus-induced tail flicking at 10 mg/kg, po after 60 mins
In short: (§2)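 Albino rats, 150-200 g, six per group, held in a restrainer. A 3-4 cm marked segment of tail was immersed in water at 55 °C. Tail withdrawal time (s) was recorded before dosing and at 30, 60 and 90 min after oral dosing at 10 mg/kg in 1% gum acacia. Cut-off was 30 s. Controls received vehicle only. Pentazocin was the reference.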

Rattus norvegicus [3] = assay: Antiinflammatory activity in albino rat assessed as reduction of carrageenan-induced paw volume at 10 mg/kg, po administered 30 mins before carrageenan challenge measured after 60 mins by plethysmograph (reference value: 0.333 +/- 0.033 ml); in short: as §1
Rattus norvegicus [4] = assay: Antiinflammatory activity in albino rat assessed as reduction of carrageenan-induced paw volume at 10 mg/kg, po administered 30 mins before carrageenan challenge measured after 120 mins by plethysmograph (reference value: 0.367 +/- 0.033 ml); in short: as §1
Rattus norvegicus [5] = assay: Analgesic activity in albino rat assessed as latency in reaction time required for thermal stimulus-induced tail flicking at 10 mg/kg, po after 30 mins; in short: as §2
Rattus norvegicus [6] = assay: Antiinflammatory activity in albino rat assessed as reduction of carrageenan-induced paw volume at 10 mg/kg, po administered 30 mins before carrageenan challenge measured after 150 mins by plethysmograph (reference value: 0.3667 +/- 0.033 ml); in short: as §1
Rattus norvegicus [7] = assay: Analgesic activity in albino rat assessed as latency in reaction time required for thermal stimulus-induced tail flicking at 10 mg/kg, po after 90 mins; in short: as §2
Rattus norvegicus [8] = assay: Antiinflammatory activity in albino rat assessed as reduction of carrageenan-induced paw volume at 10 mg/kg, po administered 30 mins before carrageenan challenge measured after 30 mins by plethysmograph (reference value: 0.333 +/- 0.033 ml); in short: as §1

Row | SMILES | Activity (Rattus norvegicus [1]) [mL] | Time (Rattus norvegicus [2]) [s] | Activity (Rattus norvegicus [3]) [mL] | Activity (Rattus norvegicus [4]) [mL] | Time (Rattus norvegicus [5]) [s] | Activity (Rattus norvegicus [6]) [mL] | Time (Rattus norvegicus [7]) [s] | Activity (Rattus norvegicus [8]) [mL]
1 | CCC(=O)N1N=C(c2ccc(C)cc2)CC1c1c(C)nn(-c2ccccc2)c1Cl (centres undefined) | 0.133 | 3.733 | 0.133 | 0.3 | 2.9 | 0.3 | 4.6 | 0.0667
2 | CCC(=O)N1N=C(c2ccc(Br)cc2)CC1c1c(C)nn(-c2ccccc2)c1Cl (centres undefined) | 0.2 | 4.167 | 0.133 | 0.2667 | 3.8 | 0.2667 | 4.5 | 0.1667
3 | CCC(=O)N1N=C(c2ccccc2)CC1c1c(C)nn(-c2ccccc2)c1Cl (centres undefined) | 0.433 | 2.7 | 0.333 | 0.367 | 2.333 | 0.3667 | 3.633 | 0.2667
4 | CC(=O)N1N=C(c2ccc(Br)cc2)CC1c1c(C)nn(-c2ccccc2)c1Cl (centres undefined) | 0.033 | 4.733 | 0.033 | 0.1667 | 3.967 | 0.3 | 4.833 | 0.1
5 | CC(C)=CCN1CC[C@]2(C)c3cc(O)ccc3C[C@H]1[C@H]2C [(+)-PENTAZOCINE] |  | 5.6 |  |  | 2.9 |  | 6.4 | 
6 | O=C([O-])Cc1ccccc1Nc1c(Cl)cccc1Cl.[Na+] [DICLOFENAC SODIUM] | 0.033 |  | 0.033 | 0.033 |  | 0.033 |  | 0.033
7 | COc1ccc(C2=NN(C(C)=O)C(c3c(C)nn(-c4ccccc4)c3Cl)C2)cc1 (centres undefined) | 0.1 | 3.7 | 0 | 0.0667 | 2.9 | 0.1 | 4.333 | 0
8 | CCC(=O)N1N=C(c2cccc([N+](=O)[O-])c2)CC1c1c(C)nn(-c2ccccc2)c1Cl (centres undefined) | 0.033 | 3.067 | 0.033 | 0.1 | 2.767 | 0.1 | 4.333 | 0.033
9 | CC(=O)N1N=C(c2ccc(C)cc2)CC1c1c(C)nn(-c2ccccc2)c1Cl (centres undefined) | 0.0667 | 4.567 | 0.1 | 0.033 | 3.3 | 0.0667 | 5.467 | 0.0667
10 | CCC(=O)N1N=C(c2ccc([N+](=O)[O-])cc2)CC1c1c(C)nn(-c2ccccc2)c1Cl (centres undefined) | 0.033 | 3.533 | 0.0667 | 0 | 3.1 | 0.033 | 3.933 | 0.0667
11 | CCC(=O)N1N=C(c2ccc(OC)cc2)CC1c1c(C)nn(-c2ccccc2)c1Cl (centres undefined) | 0.133 | 4.633 | 0.1667 | 0.1667 | 4.667 | 0.2 | 4.4 | 0.1667
12 | CC(=O)N1N=C(c2ccc([N+](=O)[O-])cc2)CC1c1c(C)nn(-c2ccccc2)c1Cl (centres undefined) | 0.06 | 4.767 | 0.0667 | 0.0667 | 3.467 | 0.1667 | 5.267 | 0.1
13 | CC(=O)N1N=C(c2cccc([N+](=O)[O-])c2)CC1c1c(C)nn(-c2ccccc2)c1Cl (centres undefined) | 0.033 | 4.733 | 0.0667 | 0.0667 | 3.7 | 0.133 | 4.833 | 0.0667
14 | CC(=O)N1N=C(c2ccc(Cl)cc2)CC1c1c(C)nn(-c2ccccc2)c1Cl (centres undefined) | 0.033 | 3.067 | 0.0667 | 0.0667 | 2.5 | 0.0667 | 4.2 | 0.033
